Measured values of several laboratories.
Each line is one published result; the experiments were not run side by side.
Cell line: THP-1

| SMILES | read-out | action | method | time | notes | IC50 |
| --- | --- | --- | --- | --- | --- | --- |
| Nc1ncc(-c2cnn(C3CCNCC3)c2)cc1-c1nnc(CC2CC2)o1 | cell growth or viability |  | trypan blue | 72 h |  | 163 nM |
| NCCc1c[nH]cn1 | TNF-α release | inhibitor | ELISA | 17 h | LPS-stimulated | 710 nM |
| O=C(Nc1nnc(-c2cc3ccccc3[nH]2)s1)c1cc2c([nH]c3ccccc32)c(-c2ccccc2)n1 | cell growth or viability |  | MTT | 72 h |  | 3570 nM |
| Cc1cnc(-c2ccc(-c3ccc(NC(=O)Nc4c(F)cc(F)cc4F)cc3F)c3c2C(=O)NC3)[nH]1 | cell growth or viability |  |  |  |  | 3.88 nM |
| O=C(Nc1nnc(-c2cc3ccccc3[nH]2)s1)c1cc2c([nH]c3ccccc32)c(-c2ccc(F)cc2)n1 | cell growth or viability |  | MTT | 72 h |  | 6110 nM |
| Cc1ccc(S(=O)(=O)/C=C/C#N)cc1 | TNF-α release | inhibitor |  | 17 h | LPS-stimulated | 1220 nM |
| CCn1c(-c2nnc(NC(=O)c3cc4c([nH]c5ccccc54)c(-c4ccc(OC)cc4)n3)s2)cc2ccccc21 | cell growth or viability |  | MTT | 72 h |  | 48600 nM |
| COc1cccc2c1C(=O)c1c(O)c3c(c(O)c1C2=O)C[C@@](O)(C(=O)CO)C[C@@H]3O[C@H]1C[C@H](N)[C@H](O)[C@H](C)O1 | cell growth or viability |  | MTT | 48 h |  | 2.7 µg/mL |
| CC(C)(C)c1ccc(S(=O)(=O)/C=C/C#N)cc1 | TNF-α release | inhibitor |  | 17 h | LPS-stimulated | 740 nM |
| COc1ccc(-c2nc(C(=O)Nc3nnc(-c4cc5ccccc5n4C)s3)cc3c2[nH]c2ccccc23)cc1 | cell growth or viability |  | MTT | 72 h |  | 14400 nM |
| N[C@@H](CC(=O)N1CCN(C(c2ccc(F)cc2)c2ccc(F)cc2)CC1)C(=O)N1Cc2ccccc2C1 | cell growth or viability |  | ATP luminescence | 48 h |  | 2740 nM |
| CNCC(O)c1ccc(O)c(O)c1 (racemic) | TNF-α release | inhibitor |  | 17 h | LPS-stimulated | 150 nM |
| CCn1c(-c2nnc(NC(=O)c3cc4c([nH]c5ccccc54)c(-c4ccc(C)cc4)n3)s2)cc2ccccc21 | cell growth or viability |  | MTT | 72 h |  | 38900 nM |
| COc1cc(/C=C/C(=O)CC(=O)/C=C/c2ccc(O)c(OC)c2)ccc1O | cell growth or viability |  | MTT | 48 h |  | 24 µg/mL |
| O=C(O)c1ccc(CN2CCC(CN[C@@H]3C[C@H]3c3ccccc3)CC2)cc1 | cell growth or viability |  | MTS | 6 days |  | > 50000 nM |
| COc1cccc2c1C(=O)c1c(O)c3c(c(O)c1C2=O)C[C@@](O)(C(=O)CO)C[C@@H]3O[C@H]1C[C@H](N)[C@H](O)[C@H](C)O1 | cell growth or viability |  | MTT | 72 h |  | 3250 nM |
| C=C1C(=O)O[C@H]2[C@H]1CC/C(C)=C/CC[C@@]1(C)O[C@@H]21 | TNF-α release | inhibitor |  | 17 h | LPS-stimulated | 1300 nM |
| CC[C@@H](C)[C@H](N)C(=O)N1Cc2ccccc2C1 | cell growth or viability |  | ATP luminescence | 48 h |  | 2500 nM |
| O=C(Nc1nc2ccccc2n1CCN1CCOCC1)c1cccc([N+](=O)[O-])c1 | TNF-α release | inhibitor |  | 17 h | LPS-stimulated | 1120 nM |
| O=[N+]([O-])c1c[nH]nc1-c1nc(-c2ccc(Oc3ccc(I)cc3)cc2)no1 | cell growth or viability |  | LDH | 24 h |  | > 50 µg/mL |
